Published values gathered from unrelated publications.
Compare with care: the assays were run in different laboratories.
Organism: Acinetobacter baumannii
Effect on: microbial growth

Structure (SMILES)	assay	test system	conditions	MIC
NC[C@H]1O[C@H](O[C@H]2[C@H](O)[C@@H](O[C@H]3O[C@H](CO)[C@@H](O)[C@H](N)[C@H]3O)[C@H](N)C[C@@H]2N)[C@H](N)C[C@@H]1O				1 µg/mL
CN[C@@H]1[C@H](O[C@H]2[C@H](O[C@H]3[C@H](O)[C@@H](O)[C@H](N=C(N)N)[C@@H](O)[C@@H]3N=C(N)N)O[C@@H](C)[C@]2(O)C=O)O[C@@H](CO)[C@H](O)[C@H]1O		ATCC19606		> 2000 µg/mL
CO[C@@H](C(N)=O)[C@H](NC(=O)c1ccc(NC(=O)c2ccc(C#N)cc2)cc1)C(=O)Nc1ccc(C(=O)Nc2ccc(C(=O)Nc3ccc(C(=O)O)cc3)c(O)c2OC(C)C)cc1		DSM30008		1 µg/mL
O=C(O)c1ccc(-n2cc(/C=N/Nc3cccc(F)c3)c(-c3ccc4ccccc4c3)n2)cc1		ATCCBAA1605		25 µg/mL
N=C(N)c1cccc(OCc2ccc(COc3cccc(C(=N)N)c3)cc2)c1	broth dilution	ATCC17978		> 200 µg/mL
C/C(O)=C1\C(=O)C(CC(C)C)N(C(=O)CCCCCc2ccccc2)C1=O (stereo not shown)		ATCC19606		> 200 µg/mL
NC[C@H]1O[C@H](O[C@H]2[C@H](O)[C@@H](O[C@H]3O[C@H](CO)[C@@H](O)[C@H](N)[C@H]3O)[C@H](N)C[C@@H]2N)[C@H](N)C[C@@H]1O	broth dilution			2.6 µM
CN(C)c1cc(CNCC(C)(C)C)c(O)c2c1C[C@H]1C[C@H]3[C@H](N(C)C)C(O)=C(C(N)=O)C(=O)[C@@]3(O)C(O)=C1C2=O	broth dilution	ATCC19606		1 µg/mL
COc1cccc2c(O)c3c(cc12)C[C@H]1C[C@H]2[C@H](N(C)C)C(O)=C(C(N)=O)C(=O)[C@@]2(O)C(O)=C1C3=O	broth dilution	ATCC19606		> 32 µg/mL
CCCNc1nc(F)c2c(c1O)C(=O)C1=C(O)[C@]3(O)C(=O)C(C(N)=O)=C(O)[C@@H](N(C)C)[C@@H]3C[C@@H]1C2.Cl.Cl	broth dilution	ATCC19606		0.125 µg/mL
CC(NCCCCOc1ccc(Cl)c(Cl)c1)c1cc2cc(Br)ccc2[nH]1 (stereo not shown)	broth dilution	ATCC19606		32 µg/mL
O=C(CCCCCC[P+](c1ccccc1)(c1ccccc1)c1ccccc1)Nc1cc(O)c(O)c(O)c1.[Br-]	broth dilution	ATCC19606	18 h	> 32 µg/mL
CCCCCCC/C=C/C(=O)N1C(=O)/C(=C(\O)c2ccc(F)cc2)C(=O)C1CC(C)C (stereo not shown)		ATCC19606		> 200 µg/mL
O=C(Nc1ccc(F)c(Cl)c1)c1cc(Cl)ccc1O	broth dilution	BAA1605		> 64 µg/mL
CCCCCCC/C=C/C(=O)N1C(=O)/C(=C(\O)c2ccncc2)C(=O)C1CC(C)C (stereo not shown)		ATCC19606		> 200 µg/mL
CN(C)[C@@H]1C(O)=C(C(N)=O)C(=O)[C@@]2(O)C(O)=C3C(=O)c4c(c(F)c5ccc(CNC6CC6)cc5c4O)C[C@H]3C[C@@H]12	broth dilution	ATCC19606		1 µg/mL
CCCCCCC/C=C/C(=O)N1C(=O)/C(=C(\O)CCCC)C(=O)C1CC(C)C (stereo not shown)		ATCC19606		200 µg/mL
O=C(O)c1ccc(-n2cc(/C=N/Nc3cccc(Br)c3)c(-c3ccc(F)cc3)n2)cc1		ATCCBAA1605		12.5 µg/mL
C[C@H]1COc2c(N3CCN(C)CC3)c(F)cc3c(=O)c(C(=O)O)cn1c23	broth dilution			3.3 µM
CC(C)Oc1c(NC(=O)c2ccc(NC(=O)[C@H](CC(N)=O)NC(=O)c3ccc(NC(=O)c4ccc(C#N)cn4)cc3)cc2)ccc(C(=O)Nc2ccc(C(=O)O)cc2)c1O		DSM30008		0.125 µg/mL

Structure (SMILES)	assay	test system	conditions	MIC
CN(C)[C@@H]1C(O)=C(C(N)=O)C(=O)[C@@]2(O)C(O)=C3C(=O)c4c(cc5ccc(CN6CC(F)(F)C6)cc5c4O)C[C@H]3C[C@@H]12	broth dilution	ATCC19606		32 µg/mL
CN[C@H](CC(C)C)C(=O)N[C@H]1C(=O)N[C@@H](CC(N)=O)C(=O)N[C@H]2C(=O)N[C@H]3C(=O)N[C@H](C(=O)N[C@H](C(=O)O)c4cc(O)cc(O)c4-c4cc3ccc4O)[C@H](O)c3ccc(c(Cl)c3)Oc3cc2cc(c3O[C@@H]2O[C@H](CO)[C@@H](O)[C@H](O)[C@H]2O[C@H]2C[C@](C)(N)[C@H](O)[C@H](C)O2)Oc2ccc(cc2Cl)[C@H]1O	broth dilution	ATCC19606	18 h	> 32 µg/mL
CCCCC(=O)N1C(=O)/C(=C(/C)O)C(=O)C1CC(C)C (stereo not shown)		ATCC19606		> 200 µg/mL
O=C(CCCCCCCC[P+](c1ccccc1)(c1ccccc1)c1ccccc1)Nc1cc(O)c(O)c(O)c1.[Br-]	broth dilution	ATCC19606	18 h	> 32 µg/mL
C[C@H]1COc2c(N3CCN(C)CC3)c(F)cc3c(=O)c(C(=O)O)cn1c23	broth dilution	ATCC19606		≤ 0.125 µg/mL
NC1CCc2c1[nH]c1ccc(Cl)c(Cl)c21 (stereo not shown)	broth dilution	ATCC19606		8 µg/mL
CCCNc1nc(N(C)C)c2c(c1O)C(=O)C1=C(O)[C@]3(O)C(=O)C(C(N)=O)=C(O)[C@@H](N(C)C)[C@@H]3C[C@@H]1C2.Cl.Cl	broth dilution	ATCC19606		> 32 µg/mL
C[C@@H](O)[C@H]1C(=O)N2C(C(=O)O)=C(SCCN=CN)C[C@H]12	broth dilution	KCCM40203	16 h	1 µM
CCCCCCC/C=C/C(=O)N1C(=O)/C(=C(\O)c2ccc(OCOCCOC)cc2)C(=O)C1CC(C)C (stereo not shown)		ATCC19606		200 µg/mL
CNC(=O)c1cc(Oc2ccc(NC(=O)Nc3ccc(Cl)c(C(F)(F)F)c3)cc2)ccn1		DSM30007		> 100 µM
O=C(O)c1ccc(-n2cc(/C=N/Nc3ccc(F)cc3)c(-c3ccc(F)cc3)n2)cc1		ATCCBAA1605		25 µg/mL
CNc1cccc2c(O)c3c(cc12)C[C@H]1C[C@H]2[C@H](N(C)C)C(O)=C(C(N)=O)C(=O)[C@@]2(O)C(O)=C1C3=O	broth dilution	ATCC19606		> 32 µg/mL
O=[N+]([O-])c1ccc(O)c2ncccc12	broth dilution	ATCC19606		8 µg/mL
O=C(O)c1ccc(-n2cc(/C=N/Nc3ccc(F)c(Cl)c3)c(-c3ccc4ccccc4c3)n2)cc1		ATCCBAA1605		25 µg/mL
N=C(N)c1ccc(OCc2cc(COc3ccc(C(=N)N)cc3)cc(-c3ccccc3)c2)cc1	broth dilution	ATCC17978		> 200 µg/mL
CC[C@H]1OC(=O)[C@H](C)[C@@H](O[C@H]2C[C@@](C)(OC)[C@@H](O)[C@H](C)O2)[C@H](C)[C@@H](O[C@@H]2O[C@H](C)C[C@H](N(C)C)[C@H]2O)[C@](C)(O)C[C@@H](C)C(=O)[C@H](C)[C@@H](O)[C@]1(C)O		ATCC19606		50 µg/mL
COc1ncc(O)c2c1C[C@H]1C[C@H]3[C@H](N(C)C)C(O)=C(C(N)=O)C(=O)[C@@]3(O)C(O)=C1C2=O.Cl.Cl	broth dilution	ATCC19606		0.5 µg/mL
N=C(N)c1ccc(OCc2cc(Br)cc(COc3ccc(C(=N)N)cc3)c2)cc1	broth dilution	ATCC17978		> 200 µg/mL
CN(C)[C@@H]1C(O)=C(C(N)=O)C(=O)[C@@]2(O)C(O)=C3C(=O)c4c(O)cnc(-c5ccccc5)c4C[C@H]3C[C@@H]12.Cl.Cl	broth dilution	ATCC19606		0.125 µg/mL
CNC(C)C1CCC(N)C(OC2C(N)CC(N)C(OC3OCC(C)(O)C(NC)C3O)C2O)O1 (stereo not shown)				0.5 to 1 µg/mL
